Series [1] can be described thus: Permeability of the compound at 10 uM after 30 mins by PAMPA. It counts as ADME. Particulars: read-out: permeability. In general terms: PAMPA measures passive passage across an artificial lipid membrane.
Series [2] is described as follows: Half life in CD-1 mouse liver microsomes by UPLC-MS analysis. It counts as ADME. (In general: Liver microsomes are a subcellular fraction often used to study metabolism.)
A short description of series [3]: Half life in rat liver microsomes by UPLC-MS analysis. Format: ADME.
A short description of series [4]: Half life in human liver microsomes by UPLC-MS analysis. Format: ADME.
Series [5] in a line: Half life in dog liver microsomes by UPLC-MS analysis. It counts as ADME, Canis lupus familiaris.
Series [6] can be described thus: Intrinsic clearance in CD-1 mouse liver microsomes after 0.5 to 4 hrs by UPLC-MS analysis. Particulars: read-out: CLH. Format: ADME.
Series [7] in a line: Intrinsic clearance in rat liver microsomes after 0.5 to 4 hrs by UPLC-MS analysis. Format: ADME. Particulars: read-out: CLH.
Series [8] can be described thus: Intrinsic clearance in human liver microsomes after 0.5 to 4 hrs by UPLC-MS analysis. It counts as ADME. Particulars: read-out: CLH.
Series [9] is described as follows: Intrinsic clearance in dog liver microsomes after 0.5 to 4 hrs by UPLC-MS analysis. It counts as ADME, Canis lupus familiaris. Particulars: read-out: CLH.
The subject of series [10] is Plasma. Nature of the series: Stability in mouse plasma assessed as compound stability time by UPLC-MS analysis. Format: ADME, cell-free.
Series [11] has as its system Plasma. Nature of the series: Stability in rat plasma assessed as compound stability time by UPLC-MS analysis. Format: ADME, cell-free.
For series [12], the system named is Plasma. Nature of the series: Stability in human plasma assessed as compound stability time by UPLC-MS analysis. Format: ADME, cell-free.
The nature of series [13]: Stability of the compound in phosphate buffered saline assessed as compound stability time at pH 7.4 by UPLC-MS analysis. Format: physicochemical. Particulars: buffer.
A short description of series [14]: Stability of the compound in phosphate buffered saline assessed as compound stability time at pH 5 by UPLC-MS analysis. Format: physicochemical. The settings on record: buffer.
The nature of series [15]: Stability of the compound in phosphate buffered saline assessed as compound stability time at pH 3 by UPLC-MS analysis. Particulars: buffer. It counts as physicochemical.
A short description of series [16]: Half life of the compound in aqueous buffer. Format: physicochemical.
A short description of series [17]: Cmax in C57BL/6 mouse at 20 mg/kg, iv by UPLC-MS analysis. Format: ADME, organism-based. The settings on record: in vivo. Set-up: dose 20 mg/kg, route intravenous. In a few lines:
(§1)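 Female C57BL/6 mice, 22-27 g; single tail-vein injection at 10 or 20 mg/kg (vehicle groups at 0) in EtOH/PPG/PBS pH 7.4 5/45/50 with HβCD 10 mM and 5% DMSO, 4 ml/kg. Blood taken at 5, 15, 30 min, 1, 4, 24 h, one mouse per time point, and at 48 h. EDTA plasma mixed with acetonitrile containing warfarin internal standard; UPLC/MS quantitation by peak-area ratio.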

A short description of series [18]: Tmax in C57BL/6 mouse at 20 mg/kg, iv by UPLC-MS analysis. Format: ADME, organism-based. The settings on record: in vivo. In a few lines:
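Female C57BL/6 mice (22-27 g) received a single tail-vein injection at 4 ml/kg in 5/45/50 EtOH/PPG/PBS (pH 7.4) with 10 mM HβCD and 5% DMSO. Groups were 0, 10 and 20 mg/kg. Blood was drawn retro-orbitally at 5, 15, 30 min, 1, 4, 24 and 48 h into EDTA. Plasma was precipitated with acetonitrile containing 2 uM warfarin as internal standard and quantified by UPLC/MS from the analyte/internal-standard peak-area ratio.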

The species entered for series [19] is Mus musculus. Nature of the series: Drug metabolism in C57BL/6 mouse assessed as 4-(5-amino-3-(pyridin-2-yl)-1H-1,2,4-triazol-1-yl)-7-methoxyquinazolin-6-ol formation by qualitative tandem mass spectrometric analysis. Particulars: in vivo. It counts as ADME, organism-based.
For series [20], the species on record is Mus musculus. Description: Drug metabolism in C57BL/6 mouse assessed as 4-(5-amino-3-(pyridin-2-yl)-1H-1,2,4-triazol-1-yl)quinazoline-6,7,8-triol formation by qualitative tandem mass spectrometric analysis. Format: ADME, organism-based. Particulars: in vivo.
For series [21], the species on record is Mus musculus. Nature of the series: Drug metabolism in C57BL/6 mouse assessed as (2S,3S,4S,5R,6S)-6-(4-(5-amino-3-(pyridin-2-yl)-1H-1,2,4-triazol-1-yl)-7-methoxyquinazolin-6-yloxy)-3,4,5-trihydroxytetrahydro-2H-pyran-2-carboxylic acid formation by qualitative tandem mass spectrometric analysis. Particulars: in vivo. Format: ADME, organism-based.
A short description of series [22]: Clearance in C57BL/6 mouse at 10 mg/kg, iv. Format: ADME, organism-based. The settings on record: in vivo. In a few lines: as §1
Series [23] is described as follows: Half life in C57BL/6 mouse at 10 mg/kg, iv. It counts as ADME, organism-based. The settings on record: in vivo. In a few lines:
as §1

A short description of series [24]: Half life in C57BL/6 mouse at 20 mg/kg, iv by UPLC-MS analysis. Format: ADME, organism-based. Particulars: in vivo. In a few lines:
as §1

The species named for series [25] is Mus musculus. Nature of the series: Drug level in C57BL/6 mouse treated with 1-(6,7-Dimethoxyquinazolin-4-yl)-3-(pyridin-2-yl)-1H-1,2,4-triazol-5-amine by qualitative tandem mass spectrometric analysis. It counts as ADME, organism-based. Particulars: in vivo.

One may read the half-life as how long it takes for the measured level to halve. Broadly, the Cmax is the highest concentration seen after dosing. As a reminder, the Tmax is the time at which the peak concentration occurs. The term clearance denotes a measure of how efficiently the substance is removed, as volume per time.

With `COc1cc2ncnc(-n3nc(-c4ccccn4)nc3N)c2cc1OC`, the Papp at 0.5 h, 10 µM in [1] is 95.9 ×10⁻⁶ cm/s. In addition, the half-life is 0.9 h in series [2]; 0.8 h in series [3]; 3.4 h in [4]; 0.6 h in [5]; greater than 48 h in series [16]; 1 h in [23]. Also, the CLint scaled in series [6] is 61.7 mL/min/kg; in series [7], 57.8 mL/min/kg; in series [8] it was 6.1 mL/min/kg; in [9] it was 52.5 mL/min/kg. Besides, the Stability in the series on Plasma [10] was greater than 48 h; with Plasma [11], 19 h; with Plasma [12], greater than 48 h; in series [13], greater than 48 h; in series [14], greater than 48 h; in series [15], greater than 48 h. Further, the Cmax in series [17] turned out to be 4 µM. In series [18], the Tmax was 5 min. For the same compound, the Drug metabolism entry in the series filed under Mus musculus [19], in the series listed under Mus musculus [20] and in the series filed under Mus musculus [21] was “metabolite_detected” in each case. For the same compound, the clearance in series [22] was 2.67 mL/min.

Regarding `COCCOc1cc2c(-n3nc(-c4ccccn4)nc3N)ncnc2cc1OC`, the Papp at 0.5 h, 10 µM in series [1] amounted to 196 ×10⁻⁶ cm/s. In addition, the half-life was 2 h in series [2]; greater than 4 h in series [3]; greater than 4 h in series [4]; greater than 4 h in series [5]; 19 h in series [24]. In addition, the CLint scaled was 27.1 mL/min/kg in [6], less than 11.7 mL/min/kg in [7], less than 5.2 mL/min/kg in series [8] and less than 8.3 mL/min/kg in series [9]. The Stability in the series with Plasma [10] was greater than 48 h; in the series on Plasma [11], greater than 24 h; in the series on Plasma [12] it was greater than 48 h; in series [13], greater than 24 h; in [14] it was greater than 24 h; in [15], greater than 24 h. This compound also yielded a Cmax in series [17] of 9.5 µM.

In the case of `COc1cc2ncnc(-n3nc(-c4ccccn4)nc3N)c2cc1O`, the Drug metabolism entry in the series listed under Mus musculus [25] is listed as “metabolite_detected”.

`Nc1nc(-c2ccccn2)nn1-c1ncnc2c(O)c(O)c(O)cc12`: the Drug metabolism entry in the series filed under Mus musculus [25] is “metabolite_detected”.

On to `COCCOc1cc2ncnc(-n3nc(-c4ccccn4)nc3N)c2cc1OCCOC`, for which, in series [1], the Papp at 0.5 h, 10 µM came out at 16.6 ×10⁻⁶ cm/s. The half-life in series [2] is 2.4 h; in series [3] it was greater than 4 h; in [4], 1.6 h; in series [5] it was greater than 4 h. Moreover, the CLint scaled in series [6] is 22.9 mL/min/kg; in series [7], less than 11.7 mL/min/kg; in series [8], 12.9 mL/min/kg; in series [9] it was less than 8.3 mL/min/kg. For the same compound, the Stability (with Plasma [10]; with Plasma [12]; in series [13]; in [14]; in [15]) was greater than 48 h in each case. This compound had a Cmax in series [17] of 5.8 µM.

For `COc1cc2ncnc(-n3nc(-c4ccccn4)nc3N)c2cc1OCCCNC(=O)OC(C)C`, in series [1], the Papp at 0.5 h, 10 µM came out at 432 ×10⁻⁶ cm/s. Besides, the half-life in [2] is 0.2 h; in [3], 1 h; in [4], 1.1 h; in [5], greater than 4 h. Besides, the CLint scaled in [6] was 329 mL/min/kg; in series [7], 45.1 mL/min/kg; in series [8], 18.8 mL/min/kg; in series [9] it was less than 7.9 mL/min/kg. Moreover, the Stability (in the series on Plasma [10]; in the series on Plasma [11]; in the series with Plasma [12]; in series [13]; in [14]; in [15]) was greater than 24 h throughout.

Take `COc1cc2ncnc(-n3nc(-c4ccccn4)nc3N)c2cc1O[C@@H]1O[C@H](C(=O)O)[C@@H](O)[C@H](O)[C@H]1O`: in the series filed under Mus musculus [25], the Drug metabolism entry is reported as “metabolite_detected”.

The values are drawn from ChEMBL document CHEMBL3763144, “Optimization of a Novel Series of Ataxia-Telangiectasia Mutated Kinase Inhibitors as Potential Radiosensitizing Agents” (J Med Chem, 2016).
